The source of these data is ChEMBL document CHEMBL1124586, “Carbohydrate biguanides as potential hypoglycemic agents” (1989).

The inhibition in vivo is the drop in the measured response relative to a control, in per cent.

Common to all, as to format: functional
The test system of assay [1] is Rattus norvegicus. The assay is described as follows: Rise in the blood glucose level after 0 min following 100 mg/kg oral dose in fasted nondiabetic rats. A digest of the protocol: (§1)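 Rats fasted 18 h, dosed orally (0.5% w/v methylcellulose suspension or aqueous solution; controls got the same vehicle) 60 min before an oral glucose load of 1.0 g/kg. Tail-vein blood was taken just before (0 min) and 30 min after glucose. Whole blood was deproteinized with Ba(OH)2/ZnSO4 and glucose read by glucose oxidase. Values are mean ± SEM, n rats per group.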

Assay [2] has as its system Rattus norvegicus. The experiment in a line: Rise in the blood glucose level after 30 min following 100 mg/kg oral dose in fasted nondiabetic rats. A digest of the protocol: as §1
The subject of assay [3] is Rattus norvegicus. The experiment in a line: Rise in the glucose level 100 mg/kg oral dose in fasted nondiabetic rats. The procedure, abridged:
(§2)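 Fasted rats (18 h) were given oral drug or vehicle 60 min before 1.0 g/kg oral glucose, with glucose-oxidase readings on tail blood at 0 and 30 min. The change from 0 min was corrected by subtracting the change in vehicle rats given no glucose. Groups were compared with vehicle by ANOVA/Dunnett (p ≤ 0.05). % inhibition = 100(ΔGV − ΔGD)/ΔGV.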

The test system of assay [4] is Rattus norvegicus. The experiment in a line: Percent inhibition of glucose rise, following 100 mg/kg oral dose in fasted nondiabetic rats. The procedure, abridged:
(§3)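 Rats fasted 18 h were dosed orally around 9 a.m. with drug or vehicle (0.5% w/v methylcellulose suspension or aqueous solution), dosed on salt-free basis by mean group body weight, 60 min before oral glucose 1.0 g/kg. Tail-vein blood at 0 and 30 min, glucose oxidase on deproteinized whole blood. Rise corrected for no-glucose vehicle rats; %inhibition = 100(ΔGV−ΔGD)/ΔGV; mean ± SEM.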

Assay [5] has as its system Rattus norvegicus. The assay is described as follows: Rise in the blood glucose level after 0 min following 10 mg/kg oral dose in fasted nondiabetic rats. A digest of the protocol: as §1
In assay [6] the test system is Rattus norvegicus. The assay is described as follows: Rise in the blood glucose level after 0 min following 150 mg/kg oral dose in fasted nondiabetic rats. A digest of the protocol: as §1
The subject of assay [7] is Rattus norvegicus. The experiment in a line: Percent inhibition of glucose rise, following 10 mg/kg oral dose in fasted nondiabetic rats. The procedure, abridged: as §3
For assay [8], the system named is Rattus norvegicus. The experiment in a line: Percent inhibition of glucose rise, following 150 mg/kg oral dose in fasted nondiabetic rats. The procedure, abridged:
as §3

The test system of assay [9] is Rattus norvegicus. The experiment in a line: Percent inhibition of glucose rise, following 300 mg/kg oral dose in fasted nondiabetic rats. The procedure, abridged:
as §3

The subject of assay [10] is Rattus norvegicus. The assay is described as follows: Percent inhibition of glucose rise, following 50 mg/kg oral dose in fasted nondiabetic rats. The procedure, abridged: as §3
Assay [11] concerns Rattus norvegicus. The experiment in a line: Rise in the blood glucose level after 0 min following 300 mg/kg oral dose in fasted nondiabetic rats. A digest of the protocol:
as §1

Assay [12] relates to Rattus norvegicus. The experiment in a line: Rise in the blood glucose level after 0 min following 50 mg/kg oral dose in fasted nondiabetic rats. The procedure, abridged:
as §1

The subject of assay [13] is Rattus norvegicus. The assay is described as follows: Rise in the blood glucose level after 30 min following 10 mg/kg oral dose in fasted nondiabetic rats. A digest of the protocol:
as §1

Assay [14] has as its system Rattus norvegicus. The assay is described as follows: Rise in the blood glucose level after 30 min following 150 mg/kg oral dose in fasted nondiabetic rats. The procedure, abridged:
as §1

In assay [15] the test system is Rattus norvegicus. The experiment in a line: Rise in the blood glucose level after 30 min following 300 mg/kg oral dose in fasted nondiabetic rats. The procedure, abridged:
as §1

The test system of assay [16] is Rattus norvegicus. The assay is described as follows: Rise in the blood glucose level after 30 min following 50 mg/kg oral dose in fasted nondiabetic rats. A digest of the protocol:
as §1

Assay [17] deals with Rattus norvegicus. The experiment in a line: Rise in the blood glucose level at 10 mg/kg oral dose in fasted nondiabetic rats. The procedure, abridged: as §2
Assay [18] has as its system Rattus norvegicus. The assay is described as follows: Rise in the blood glucose level at 100 mg/kg oral dose in fasted nondiabetic rats. A digest of the protocol: as §2
The test system of assay [19] is Rattus norvegicus. The assay is described as follows: Rise in the blood glucose level at 150 mg/kg oral dose in fasted nondiabetic rats. The procedure, abridged:
as §2

Assay [20] has as its system Rattus norvegicus. The experiment in a line: Rise in the blood glucose level at 300 mg/kg oral dose in fasted nondiabetic rats. The procedure, abridged: as §2
Assay [21] relates to Rattus norvegicus. The assay is described as follows: Rise in the blood glucose level at 50 mg/kg oral dose in fasted nondiabetic rats. The procedure, abridged: as §2
For assay [22], the system named is Rattus norvegicus. The assay is described as follows: Rise in the blood glucose level after 0 min following 200 mg/kg oral dose in fasted nondiabetic rats. A digest of the protocol:
as §1

The subject of assay [23] is Rattus norvegicus. The assay is described as follows: Percent inhibition of glucose rise, following 200 mg/kg oral dose in fasted nondiabetic rats. The procedure, abridged: as §3
Assay [24] deals with Rattus norvegicus. The assay is described as follows: Rise in the blood glucose level after 30 min following 200 mg/kg oral dose in fasted nondiabetic rats. The procedure, abridged: as §1
Assay [25] relates to Rattus norvegicus. The experiment in a line: Rise in the blood glucose level at 200 mg/kg oral dose in fasted nondiabetic rats. The procedure, abridged: as §2

For the molecule `CC1(C)O[C@@H]2CO[C@@]3(C/N=C(/N)N=C(N)N)OC(C)(C)OC3[C@@H]2O1` (some centres undefined), the Glucose rise in [1] stood at 67 mg/dL; in assay [2] it was 152 mg/dL; in [3] it was 85 mg/dL. Besides, in assay [4], the inhibition in vivo at 100 mg/kg was -29%.

As to `N=C(N)NC(=N)NCCc1ccccc1` [PHENFORMIN], the Glucose rise in [5] turned out to be 61 mg/dL; in assay [1] it was 70 mg/dL; in assay [6], 58 mg/dL; in assay [11], 70 mg/dL; in assay [12], 63 mg/dL; in assay [13] it was 129 mg/dL. The Glucose rise in [2] was 101 mg/dL; in assay [14], 84 mg/dL; in assay [15], 21 mg/dL; in assay [16], 98 mg/dL; in assay [17], 68 mg/dL; in assay [18], 31 mg/dL. In addition, the Glucose rise in [19] was determined as 26 mg/dL; in [20], 21 mg/dL; in assay [21], 35 mg/dL. For the same molecule, the inhibition in vivo at 10 mg/kg in assay [7] is 0%. Further, the inhibition in vivo at 150 mg/kg in assay [8] was 71%. In assay [9], the inhibition in vivo at 300 mg/kg was 81%. Further, in assay [10], the inhibition in vivo at 50 mg/kg was 57%. For the same molecule, the inhibition in vivo at 100 mg/kg in assay [4] turned out to be 64%.

Turning to `COC1OC(C/N=C(/N)N=C(N)N)[C@@H](OCc2ccccc2)C(OCc2ccccc2)[C@H]1OCc1ccccc1` (some centres undefined), the results for the Glucose rise in [1], in assay [2] and in assay [3] were 82 mg/dL, 123 mg/dL and 41 mg/dL, respectively. Further, the inhibition in vivo at 100 mg/kg in assay [4] came out at 47%.

On to `N=C(N)/N=C(\NCCc1ccccc1)NC1OC(CO)[C@@H](O)C(O)[C@H]1O` (some centres undefined), for which the Glucose rise turned out to be 74 mg/dL in [1], 137 mg/dL in [2] and 63 mg/dL in assay [3]. Also, the inhibition in vivo at 100 mg/kg in assay [4] was determined as 9%.

For `N=C(N)/N=C(\N)NCC1OC(O)[C@H](O)C(O)C1O` (some centres undefined), the Glucose rise in assay [1] amounted to 68 mg/dL; in assay [2], 145 mg/dL; in assay [3], 77 mg/dL. For the same molecule, the inhibition in vivo at 100 mg/kg in [4] is -14%.

Regarding `N=C(N)/N=C(\S)NC1OC(CO)[C@@H](O)C(O)[C@H]1O` (some centres undefined), the Glucose rise in assay [1] came out at 76 mg/dL; in assay [2] it was 139 mg/dL; in assay [3], 63 mg/dL. Further, in assay [4], the inhibition in vivo at 100 mg/kg was determined as 9%.

Take `CC1(C)O[C@H]2OC3C(OC(C)(C)O[C@@H]3C/N=C(\N)N=C(N)N)[C@H]2O1` (some centres undefined): the Glucose rise in assay [1] came out at 78 mg/dL; in assay [22], 78 mg/dL; in assay [2], 118 mg/dL; in assay [24], 121 mg/dL; in [18], 40 mg/dL; in assay [25], 43 mg/dL. The inhibition in vivo at 200 mg/kg in assay [23] came out at 45%. Further, in assay [4], the inhibition in vivo at 100 mg/kg worked out at 48%.

Consider `CO[C@H]1OC(CNC(=N)NC(=N)N)[C@@H](O)C(O)[C@H]1O` (some centres undefined), for which the values for the Glucose rise in [1], in assay [2] and in [3] were 72 mg/dL, 133 mg/dL and 61 mg/dL, respectively. The inhibition in vivo at 100 mg/kg in [4] is 12%.

Turning to `CC1(C)OC2C(C/N=C(\N)N=C(N)N)O[C@@H]3OC(C)(C)O[C@@H]3C2O1` (some centres undefined), the Glucose rise in [1] worked out at 67 mg/dL; in [2] it was 141 mg/dL; in assay [3], 74 mg/dL. Besides, the inhibition in vivo at 100 mg/kg in assay [4] is -12%.

Regarding `CN(C)C(=N)NC(=N)N` [METFORMIN], the Glucose rise in [1] was determined as 68 mg/dL; in assay [2], 113 mg/dL; in assay [3], 45 mg/dL. For the same molecule, in [4], the inhibition in vivo at 100 mg/kg was found to be 41%.

Turning to `N=C(N)/N=C(\N)NCCC1OC(CO)[C@@H](O)C1O` (some centres undefined), the values for the Glucose rise in assay [1], in assay [2] and in [3] were 74 mg/dL, 127 mg/dL and 53 mg/dL, respectively. Further, in assay [4], the inhibition in vivo at 100 mg/kg came to 26%.
